{"source": "ChEMBL document CHEMBL6182837", "about": "“Discovery and biological evaluation of nitrofuranyl-pyrazolopyrimidine hybrid conjugates as potent antimicrobial agents targeting Staphylococcus aureus and methicillin-resistant S. aureus” (RSC Med Chem, 2025)", "key": {"Staphylococcus aureus [1]": {"test_system": "Staphylococcus aureus", "assay": "Inhibition of biofilm formation of methicillin-resistant Staphylococcus aureus ATCC 15187 incubated for 27 hrs by absorbance based method", "assay_type": "functional, organism-based"}, "Staphylococcus aureus [2]": {"test_system": "Staphylococcus aureus", "assay": "Antibacterial activity against Ciprofloxacin-sensitive Staphylococcus aureus […] by Alamar blue staining based analysis", "assay_type": "functional"}, "Staphylococcus aureus [3]": {"test_system": "Staphylococcus aureus", "assay": "Antibacterial activity against Staphylococcus aureus SA-1199B overexpressing NorA by Alamar blue staining based analysis", "assay_type": "functional"}, "[4]": {"assay": "Cytotoxicity against mouse RAW264.7 cells incubated for 48 to 72 hrs by absorbance based assay", "assay_type": "toxicity, cell-based", "method_in_brief": "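MTT read-out: macrophage cells plated at 1 × 10^4 cells per well in DMEM with 10% FBS, 37 °C, 5% CO2; treatment 48 h and 72 h; 2.5 mg ml−1 MTT 3 h, formazan dissolved in DMSO, OD 570 nm; doxorubicin 10 μM control.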"}, "[5]": {"assay": "Hemolytic activity in rabbit erythrocytes up to 200 ug/ml incubated for 4 hrs by absorbance based assay", "assay_type": "toxicity, cell-based, Oryctolagus cuniculus", "conditions": "erythrocyte, dose < 200 µg/ml"}, "Staphylococcus aureus [6]": {"test_system": "Staphylococcus aureus", "assay": "Synergistic antibacterial activity against Staphylococcus aureus ATCC 29213 assessed as fractional inhibitory concentration index at 0.02 ug/ml incubated up to 24 hrs in presence of vancomycin by checkerboard analysis", "assay_type": "functional", "conditions": "dose 0.02 µg/ml", "method_in_brief": "(§1)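 Checkerboard microdilution in cation-adjusted MHB, done per CLSI. The compound and partner antibiotic were dissolved in DMSO. The antibiotic was serially diluted across the plate and the compound was twofold serially diluted into the wells to make the combinations. Each well received 0.1 ml of inoculum, a 0.5 McFarland suspension (1.5 × 10^8 CFU ml−1) diluted 1:100 in MHB. Plates were incubated 24 h at 37 °C, then read with Alamar blue (0.04%). FIC index was calculated.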"}, "Staphylococcus aureus [7]": {"test_system": "Staphylococcus aureus", "assay": "Additive antibacterial activity against Staphylococcus aureus ATCC 29213 assessed as fractional inhibitory concentration index at 0.02 ug/ml incubated up to 24 hrs in presence of ciprofloxacin by checkerboard analysis", "assay_type": "functional", "conditions": "dose 0.02 µg/ml", "method_in_brief": "as §1"}, "Staphylococcus aureus [8]": {"test_system": "Staphylococcus aureus", "assay": "Bacteriostatic activity against Staphylococcus aureus ATCC 29213 assessed as reduction in bacterial count at MIC incubated for 2 to 24 hrs by time-kill assay", "assay_type": "functional", "conditions": "time 2-24 hrs"}, "Staphylococcus aureus [9]": {"test_system": "Staphylococcus aureus", "assay": "Bactericidal activity against methicillin-resistant Staphylococcus aureus ATCC 15187 assessed as reduction in bacterial count incubated for 2 to 24 hrs by time-kill assay", "assay_type": "functional, organism-based", "conditions": "time 2-24 hrs"}, "Staphylococcus aureus [10]": {"test_system": "Staphylococcus aureus", "assay": "Bactericidal activity against methicillin-resistant Staphylococcus aureus ATCC 15187 assessed as reduction in bacterial count at 1 to 4 times MIC by time-kill assay", "assay_type": "functional, organism-based", "conditions": "time 2-24 hrs"}, "Staphylococcus aureus [11]": {"test_system": "Staphylococcus aureus", "assay": "Bactericidal activity against methicillin-resistant Staphylococcus aureus ATCC 15187 assessed as reduction in bacterial count at 4 times MIC measured for 2 hrs by time-kill assay", "assay_type": "functional, organism-based"}, "Staphylococcus aureus [12]": {"test_system": "Staphylococcus aureus", "assay": "Synergistic bactericidal activity against methicillin-resistant Staphylococcus aureus ATCC 15187 assessed as reduction in bacterial count at 0.075 ug/ml measured after 24 hrs in presence of rifampicin by time-kill assay", "assay_type": "functional, organism-based", "conditions": "dose 0.075 µg/ml"}, "Staphylococcus aureus [13]": {"test_system": "Staphylococcus aureus", "assay": "Induction of resistance development in Staphylococcus aureus ATCC 29213 at 0.5 MIC measured after […]", "assay_type": "functional, organism-based", "conditions": "0.5 M", "method_in_brief": "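Bacteria serially passaged under sublethal drug exposure over 20 days, with MIC redetermined at each passage; vancomycin and norfloxacin as controls.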"}, "Staphylococcus aureus [14]": {"test_system": "Staphylococcus aureus", "assay": "Induction of resistance development in Staphylococcus aureus ATCC 29213 assessed as fold increase in MIC at 0.5 MIC measured after 20 passages relative to control", "assay_type": "functional", "method_in_brief": "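Bacteria were serially passaged for 20 days after exposure to a sublethal drug concentration. MIC was determined at each passage. Vancomycin and norfloxacin were run as control agents.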"}, "Staphylococcus aureus [15]": {"test_system": "Staphylococcus aureus", "assay": "Induction of morphological disruption in methicillin-resistant Staphylococcus aureus ATCC 15187 incubated for 2 to 6 hrs by SEM analysis", "assay_type": "functional, organism-based", "conditions": "time 2-6 hrs", "method_in_brief": "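Bacteria incubated for 2 h and 6 h at 1×, 2× and 4× MIC, with vancomycin and daptomycin at 1× and 2× MIC and untreated cells; cell morphology imaged by scanning electron microscopy.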"}, "Staphylococcus aureus [16]": {"test_system": "Staphylococcus aureus", "assay": "Disruption of cell membrane integrity in Staphylococcus aureus ATCC 29213 assessed as red fluorescence at 1 to 2 times MIC incubated for 2.5 hrs by DAPI/PI staining based fluorescence microscopy", "assay_type": "functional, organism-based", "method_in_brief": "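S. aureus treated at 1× and 2× MIC, stained with DAPI (all cells) and PI (damaged membranes), imaged by fluorescence microscopy; vancomycin 2× MIC positive control; untreated blank.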"}, "Staphylococcus aureus [17]": {"test_system": "Staphylococcus aureus", "assay": "Induction of membrane permeabilization in Staphylococcus aureus ATCC 29213 at 1 to 8 times MIC measured after 80 mins by PI staining based analysis relative to control", "assay_type": "functional", "conditions": "1.333 h", "method_in_brief": "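PI permeabilization of S. aureus at 1×, 2×, 4×, 8× MIC followed over time up to 80 min; vancomycin 4× and 8× MIC as drug control; untreated blank; percentage permeabilization.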"}, "Staphylococcus aureus [18]": {"test_system": "Staphylococcus aureus", "assay": "Antibacterial activity against Staphylococcus aureus ATCC 29213 infected in mouse RAW264.7 cells assessed as bacterial eradication by colony counting method", "assay_type": "functional, organism-based", "method_in_brief": "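RAW 264.7 macrophages infected with S. aureus, then treated with compound at multiples of MIC non-toxic to the cells; intracellular bacterial load enumerated as CFU ml−1; vancomycin comparator; one-way ANOVA versus infection control.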"}, "[19]": {"assay": "Efflux ratio of permeability across basal to apical side over apical to basal side in human Caco-2 cells", "assay_type": "ADME, cell-based"}, "[20]": {"assay": "Lipophilicity, logP of compound", "assay_type": "physicochemical", "conditions": "octanol/water"}, "[21]": {"assay": "Lipophilicity, logD of compound", "assay_type": "physicochemical", "conditions": "octanol/water"}, "[22]": {"assay": "AUC (0 to t) in male Balb/c mouse at 1 mg/kg, iv by LC-MS/MS analysis", "assay_type": "ADME, organism-based", "conditions": "in vivo", "method_in_brief": "(§2)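 Balb/c mice dosed 1 mg kg−1 intravenously or 30 mg kg−1 orally (2.5 mg kg−1 oral also given); plasma PK parameters derived.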"}, "[23]": {"assay": "Clearance in male Balb/c mouse at 1 mg/kg, iv by LC-MS/MS analysis", "assay_type": "ADME, organism-based", "conditions": "in vivo", "method_in_brief": "as §2"}, "[24]": {"assay": "Volume of distribution in male Balb/c mouse at 1 mg/kg, iv by LC-MS/MS analysis", "assay_type": "ADME, organism-based", "conditions": "in vivo", "method_in_brief": "as §2"}, "[25]": {"assay": "Terminal half life in male Balb/c mouse at 30 mg/kg, po by LC-MS/MS analysis", "assay_type": "ADME, organism-based", "conditions": "in vivo, read-out: beta t1/2 (converted)", "method_in_brief": "as §2"}, "[26]": {"assay": "Cmax in male Balb/c mouse at 30 mg/kg, po by LC-MS/MS analysis", "assay_type": "ADME, organism-based", "conditions": "in vivo", "method_in_brief": "as §2"}, "Staphylococcus aureus [27]": {"test_system": "Staphylococcus aureus", "assay": "Antibacterial activity against methicillin-resistant Staphylococcus aureus ATCC 15187 infected in male Balb/c/c mouse assessed as reduction in bacterial load in lung at 50 to 100 mg/kg measured after 24 hrs by colony counting method", "assay_type": "functional, organism-based", "conditions": "dose 50-100 mg/kg", "method_in_brief": "(§3)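 Mouse peritonitis model: 0.1 ml MRSA suspension (10^8 CFU ml−1) given intraperitoneally; treatment intraperitoneal at 50 or 100 mg kg−1 at 2 and 5 h post-infection, with saline and vancomycin (50 mg kg−1) controls; killed at 24 h; kidney and lung homogenates plated on Mueller–Hinton agar with 20 μg ml−1 ciprofloxacin, 24 h; CFU ml−1; unpaired t-test.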"}, "Staphylococcus aureus [28]": {"test_system": "Staphylococcus aureus", "assay": "Antibacterial activity against methicillin-resistant Staphylococcus aureus ATCC 15187 infected in male Balb/c/c mouse assessed as reduction in bacterial load in kidney at 50 to 100 mg/kg measured after 24 hrs by colony counting method", "assay_type": "functional, organism-based", "conditions": "dose 50-100 mg/kg", "method_in_brief": "as §3"}}, "note": "Activity calls are given as the source filed them. The rule behind the calls is not given here.", "data": [{"smiles": "CCCc1nn(C)c2c(Nc3ccc(O)cc3)nc(-c3ccc([N+](=O)[O-])o3)nc12", "values": [{"measurement": "inhibition", "setting": "Staphylococcus aureus [1]", "result": "Dose-dependent-effect"}, {"measurement": "MIC", "setting": "Staphylococcus aureus [2]", "result": 0.3, "unit": "µg/mL"}, {"measurement": "MIC", "setting": "Staphylococcus aureus [3]", "result": 0.6, "unit": "µg/mL"}, {"measurement": "IC50", "setting": "[4]", "result": "> 100", "unit": "µg/mL"}, {"measurement": "Activity", "setting": "[5]", "result": "Non-toxic"}, {"measurement": "fractional inhibitory concentration index (FICI)", "setting": "Staphylococcus aureus [6]", "result": 0.5}, {"measurement": "fractional inhibitory concentration index (FICI)", "setting": "Staphylococcus aureus [7]", "result": 1}, {"measurement": "Activity", "setting": "Staphylococcus aureus [8]", "result": "<3", "unit": "log10CFU"}, {"measurement": "Activity", "setting": "Staphylococcus aureus [9]", "result": "Dose-dependent-effect"}, {"measurement": "Activity", "setting": "Staphylococcus aureus [10]", "result": "Time-dependent-effect"}, {"measurement": "Activity", "setting": "Staphylococcus aureus [11]", "result": "Active"}, {"measurement": "Activity", "setting": "Staphylococcus aureus [12]", "result": "Moderate_effect"}, {"measurement": "Activity", "setting": "Staphylococcus aureus [13]", "result": "inactive"}, {"measurement": "fold change (FC)", "setting": "Staphylococcus aureus [14]", "result": 200}, {"measurement": "Activity", "setting": "Staphylococcus aureus [15]", "result": "Active"}, {"measurement": "Activity", "setting": "Staphylococcus aureus [16]", "result": "Active"}, {"measurement": "Activity", "setting": "Staphylococcus aureus [17]", "result": 60, "unit": "%"}, {"measurement": "Activity", "setting": "Staphylococcus aureus [18]", "result": "Dose-dependent-effect"}, {"measurement": "efflux ratio", "setting": "[19]", "result": 1.3}, {"measurement": "logP", "setting": "[20]", "result": 2.92}, {"measurement": "logD", "setting": "[21]", "result": 2.92}, {"measurement": "AUC(0-t)", "setting": "[22]", "result": 90.8, "unit": "ng·h/mL"}, {"measurement": "clearance", "setting": "[23]", "result": 176, "unit": "mL/min/kg"}, {"measurement": "Vd", "setting": "[24]", "result": 1.69, "unit": "L/kg"}, {"measurement": "half-life", "setting": "[25]", "result": 21, "unit": "min"}, {"measurement": "Cmax", "setting": "[26]", "result": 2010, "unit": "ng/mL"}, {"measurement": "Activity", "setting": "Staphylococcus aureus [27]", "result": "Active; Significantly Lesser Effect Was Observed At 50 To 100 Mg/Kg Compared To Vancomycin"}, {"measurement": "Activity", "setting": "Staphylococcus aureus [28]", "result": "Active; Significantly Greater Effect Was Observed At 50 Mg/Kg Compared To Vancomycin"}]}]}
